High-throughput results: PubChem, several laboratories
MC4R antagonist = MC4R antagonists of cAMP signaling, primary screen, cell-based, TR-FRET, antagonist arm of biased-ligand search. Melanocortin receptor 4 (Homo sapiens), P32245. 360,000 compounds, 0.48% hits. inhibition, % at 6.5 µM. MC4R-expressing cells, MTII-stimulated cAMP, LANCE TR-FRET;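 active = inhibition above its plate's cutoff, the mean of tested wells on that plate plus 3 SD, cut at about 29% in these data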;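 also: 0% = Melanotan II alone and 100% = Melanotan II plus saturating MCL0020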
Target sequence (P32245 whole entry, looked up): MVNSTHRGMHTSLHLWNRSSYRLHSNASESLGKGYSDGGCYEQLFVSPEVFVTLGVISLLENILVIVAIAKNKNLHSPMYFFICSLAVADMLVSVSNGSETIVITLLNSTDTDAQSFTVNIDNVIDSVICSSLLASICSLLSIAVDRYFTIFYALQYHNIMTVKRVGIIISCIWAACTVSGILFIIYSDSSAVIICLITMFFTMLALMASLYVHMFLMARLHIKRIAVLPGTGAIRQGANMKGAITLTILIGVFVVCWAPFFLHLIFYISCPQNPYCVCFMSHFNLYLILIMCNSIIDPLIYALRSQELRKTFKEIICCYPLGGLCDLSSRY
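system = U2OS cells with stable human MC4R expression | also added = Melanotan II challenge after compound preincubation | dosing = one concentration, 6.5 µM nominal | incubation = compound 30 min, challenge 1 h, detection 1 h | measured by = TR-FRET with Eu-cAMP and labeled anti-cAMP, 671 nm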
MC4R ag barr = MC4R agonists recruiting beta-arrestin, primary screen, cell-based, luminescence, agonist arm of biased-ligand search | 360,000 compounds, 0.98% hits | U2OS MC4R beta-arrestin complementation; percent of melanotan II response, DMSO zero | AID 540308, 2011 | activation, % at 8.9 µM | Melanocortin receptor 4 (Homo sapiens), P32245;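 active = activation above a per-plate cutoff, the mean activation of sample wells on that plate plus 3 SD, cut at about 8% in these data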
ATG4B inh = ATG4B protease inhibitors, primary screen, biochemical, fluorescence, uHTS | ATG4B cleavage of LC3-PLA2, NBD-HPC fluorescence, 1 h | inhibition, % at 8.33 µM | 340,000 compounds, 0.51% hits | AID 504462, 2011; in the data active = inhibition above about 40%
Target sequence (Q9Y4P1 whole entry, looked up): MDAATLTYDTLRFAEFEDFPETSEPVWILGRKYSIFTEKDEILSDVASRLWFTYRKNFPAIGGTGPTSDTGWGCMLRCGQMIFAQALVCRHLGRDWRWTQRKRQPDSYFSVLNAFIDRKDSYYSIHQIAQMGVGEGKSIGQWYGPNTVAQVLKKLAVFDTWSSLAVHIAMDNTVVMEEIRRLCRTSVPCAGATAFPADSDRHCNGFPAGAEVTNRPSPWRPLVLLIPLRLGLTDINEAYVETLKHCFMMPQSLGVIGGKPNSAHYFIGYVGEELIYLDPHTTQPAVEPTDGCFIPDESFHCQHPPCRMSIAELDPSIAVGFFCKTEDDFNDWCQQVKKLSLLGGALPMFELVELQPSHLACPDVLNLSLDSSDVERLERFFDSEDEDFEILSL
MPTP inh = mitochondrial permeability transition pore inhibitors, primary screen, biochemical, isolated mouse mitochondria, absorbance; Ca2+ swelling absorbance, 30 min; inhibition, % at 10 µM; 360,000 compounds, 1.4% hits; AID 602449, 2012;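 active = inhibition of 50% or more, scaled per plate between neutral and stimulator controls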;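 also: 0% = DMSO wells given calcium and 100% = 1 mM EGTA wells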
SMARCA2 act = SMARCA2 (BRM) function activators, primary screen, cell-based, luminescence, high throughput. 370,000 compounds, 1% hits. MG213 cells, MMTV-luciferase reporter, dexamethasone, overnight. activation, % at 9.1 µM; in the data active = activation above about 7.8%;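 also: 0% = vehicle wells and 100% = reference activator wells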
Rh123 counter = fluorescence retest of MPTP screen hits in isolated mitochondria, single concentration. membrane potential, Rhodamine 123 fluorescence. inhibition, % at 10 µM. 5,000 compounds, 78% hits. shares compounds with MPTP inh; in the data active = inhibition above about 22%;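 also: 0% = DMSO vehicle and 100% = positive control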
MPTP abs DR = mitochondrial permeability transition pore inhibitors, dose response, biochemical, absorbance, uHTS hits; 780 compounds, 58% hits; shares compounds with MPTP inh; isolated mitochondria swelling; AID 651561, 2012; IC50, µM; in the data active = IC50 below about 20 µM
MPTP cs DR = fluorescent counter-screen in isolated mitochondria, dose response, counter-screen for MPTP inhibitor project, biochemical, fluorescence, uHTS hits. IC50, µM. shares compounds with MPTP inh. isolated mitochondria counterscreen, fluorescence read-out. 780 compounds, 49% hits; in the data active = IC50 below about 80 µM
The depositor's hits bear a star; · = not tested or not shown. Sampled rows, rich in hits. Any-hit rate of the full collection: about 4.1%.

SMILES | MC4R antagonist | MC4R ag barr | ATG4B inh | MPTP inh | SMARCA2 act | Rh123 counter | others
O=S(=O)(Nc1ncnc2scc(-c3ccc(F)cc3)c12)c1cc(F)ccc1F | 0.9 | 0.6 | -2.8 | 57.1* | 0.5 | 74.9*
C[C@@H]1CCCN1c1cccc2c1S(=O)(=O)N1CC[C@@H](C1)O2 | · | · | · | · | -2.5 | ·
O=C(CSc1nnc(-c2ccccc2)n1-c1ccc(Cl)cc1)Nc1cccc2ccccc12 | · | · | · | · | 0.0 | ·
O=C(NC1CCCCN(Cc2cccc(Cl)c2)C1=O)c1cccc2nsnc12 (centres undefined) | · | · | · | · | -0.7 | ·
C[C@@H]1C[C@H](O)CCCCCC(=O)Cc2cc(O)cc(O)c2C(=O)O1 | · | · | · | · | 2.3 | ·
O=C(Nc1cc(Oc2ccccc2)cc([N+](=O)[O-])c1)C12CC3CC(C1)CC(n1cnc(Cl)n1)(C3)C2 | 6.7 | -1.5 | -16.5 | 81.9* | -4.9 | 59.0*
C=CCN1C(=O)S/C(=C/c2ccc(Sc3nc4ccccc4[nH]3)o2)C1=O | -0.8 | 0.1 | -5.3 | 90.8* | -4.8 | 88.0*
CC1=CC(C)(C)N=C(Nc2nc(C)c3cc(C)cc(C)c3n2)N1 | 4.3 | 3.7 | 5.7 | 94.6* | -2.1 | 101.2*
CC(C)(C)n1ncc2c(=O)n(Cc3cccc(Cn4cnc5c(cnn5C(C)(C)C)c4=O)c3F)cnc21 | -1.0 | -1.2 | -2.1 | 95.2* | 1.6 | 87.4*
O=[N+]([O-])/C(C=Nc1ccccc1O)=C\Nc1ccccc1O | 8.3 | 0.4 | 6.1 | 83.1* | -0.7 | 0.5
COC(=O)[C@]12C[C@H](CC(=O)N3CCCC3)C(=O)N(CCc3ccc(OC)c(OC)c3)C1=C[C@H](COCc1ccccc1)O[C@@H]2C | · | · | · | · | -1.1 | ·
COc1ccc([N+](=O)[O-])cc1NC(=S)NC(NC(=O)Cc1ccc(OC)c(OC)c1)C(Cl)(Cl)Cl (centres undefined) | 8.1 | -1.1 | 1.4 | 65.8* | -3.5 | 51.2*
Cc1cc(S(=O)(=O)NCc2ccncc2)c(C)cc1Br | 4.8 | -0.4 | 0.3 | 59.6* | -2.6 | 88.4*
Clc1ccc(CSc2ccc(-c3ccco3)nn2)cc1 | 9.2 | -0.8 | -8.8 | 14.1 | 0.9 | ·
O=C(O)c1ccc(C=Nn2c(-c3ccc(F)cc3)n[nH]c2=S)cc1 | · | · | · | · | -2.6 | ·
Cn1ncc(Oc2ccc([N+](=O)[O-])cc2)c(Cl)c1=O | -3.3 | -0.6 | -0.2 | 1.2 | -1.8 | ·
COC(=O)c1ccccc1NC(=O)c1cc(-c2cccs2)on1 | 5.3 | -0.3 | 2.9 | 0.4 | -1.7 | ·
Cc1ccc(CN2CCCCC(NC(=O)c3cccc(F)c3)C2=O)cc1 (centres undefined) | · | · | · | · | 0.1 | ·
CCCC1=NN(c2ccc([N+](=O)[O-])cc2)C(=O)/C1=C\N(C)C | 3.6 | -0.6 | 6.2 | 77.7* | 2.6 | 25.6*
Cc1ccc(-c2nn(-c3ccccc3)cc2CSC(=N)N)cc1 | -6.5 | 3.6 | 6.6 | 99.1* | -1.4 | -24.9 | MPTP abs DR=5.55*;MPTP cs DR=40.6*
C[C@H]1COc2cc(Br)ccc2S(=O)(=O)N1Cc1cn(Cc2ccc(Br)cc2)nn1 | · | · | · | · | -3.2 | ·
O=C(CCl)N=c1sccn1Cc1cccc2ccccc12 | 14.1 | 6.8 | -4.7 | 0.3 | -12.8 | ·
Oc1ccccc1-c1cc(-c2cccc(F)c2)n[nH]1 | 0.9 | 3.4 | 17.3 | 58.2* | 2.6 | 70.6*
O=C(Oc1ccc2ccc(OC(=O)N3CCCCCC3)cc2c1)N1CCCCCC1 | 2.1 | 4.7 | 29.7 | 69.1* | 1.6 | 81.5*
COC(=O)c1ccc(Cl)c(NC(=O)NC23CC4CC(CC(C4)C2)C3)c1 | 6.8 | -0.6 | -15.4 | 94.2* | 1.9 | 82.5*
SMILES | MC4R antagonist | MC4R ag barr | ATG4B inh | MPTP inh | SMARCA2 act | Rh123 counter | others
O=C(CSc1nnc(-c2ccc(Cl)cc2)n1C1CCCCC1)NN=Cc1c(O)ccc2ccccc12 | · | · | · | · | -5.1 | ·
O=C(OC12CCCN(C1)/C(=C/c1ccc(Cl)cc1)C2)C1CCCC1 (centres undefined) | · | · | · | · | -0.4 | ·
CC1CCN(S(=O)(=O)c2ccc(Oc3ccc([N+](=O)[O-])cc3)cc2)CC1 | 3.1 | -1.7 | -2.2 | 66.9* | -0.1 | 70.8*
CSc1cccc(NC(C)=O)c1 | 6.0 | -1.2 | 3.7 | 0.2 | -4.2 | ·
NCC/C=C1/c2ccccc2CSc2ccccc21 | 1.9 | 1.0 | -9.2 | 87.5* | -4.3 | -9.4 | MPTP abs DR=6.79*;MPTP cs DR=>80
CC1=NOC(=O)/C1=C\c1ccc(-c2cccc(Cl)c2)o1 | 6.7 | -4.5 | 5.2 | 4.0 | · | ·
COc1ccc(C2C(C(=O)Nc3ccc(F)cc3F)CCC(=O)N2c2ccc(OC)cc2)cc1 (centres undefined) | · | · | · | · | 2.9 | ·
Cc1ccccc1-n1c(SCC(N)=O)nc2sc(-c3ccccc3)cc2c1=O | 8.2 | -1.0 | -3.1 | -17.0 | -4.5 | ·
Cc1ccc(CNC(=O)c2cc(-c3cc(C)cc(C)c3O)n[nH]2)cc1 | 3.5 | 5.5 | 2.4 | 88.0* | -2.9 | 72.8*
O=C(CO/N=C/c1ccc(OC(F)F)cc1)N1CCc2ccccc21 | -0.2 | 1.7 | -10.4 | 2.1 | -1.4 | ·
CC1CCc2c(nc3sc4c(c3c2N)CCCC4)C1 (centres undefined) | 15.1 | -1.6 | 15.2 | 76.1* | 3.3 | 83.9*
CN1CCCC1CCOC(C)(c1ccccc1)c1ccc(Cl)cc1 (centres undefined) | 5.4 | 1.1 | 7.6 | 80.7* | -1.1 | -11.4 | MPTP abs DR=6.08*;MPTP cs DR=>80
O=C(CC(=O)Nc1ccccc1[N+](=O)[O-])Nc1ccccc1[N+](=O)[O-] | 6.5 | -0.8 | 10.6 | 4.5 | -2.0 | ·
Clc1ccc(-c2nnc(SCc3cccc4ccccc34)n2Cc2ccco2)cc1 | · | · | · | · | 1.6 | ·
Cc1onc(-c2ccccc2)c1CNC(=O)Nc1ccc(C(F)(F)F)cc1 | 5.4 | 2.8 | 37.6 | 78.1* | -5.7 | 83.0*
Cc1csc2c(N3CCN(S(=O)(=O)c4ccc(Cl)cc4)CC3)ncnc12 | 8.9 | -0.4 | 4.1 | 66.9* | -0.1 | 21.0*
COc1cc(SC)ccc1C(=O)OCc1nc2ccsc2c(=O)[nH]1 | 7.3 | -3.0 | -3.8 | -0.1 | 0.5 | ·
O=C(Nc1cccc(Cl)c1)c1ccc(F)c(S(=O)(=O)NCc2ccc3c(c2)OCO3)c1 | 4.3 | -0.5 | -26.0 | 50.8* | -4.4 | 65.7*
O=[N+]([O-])c1ccc(/C=N/NC(=S)Nc2ccc(Cl)cc2Cl)s1 | -7.9 | -4.3 | -6.8 | 52.2* | -3.2 | 60.6*
CCOC(=O)Cn1nnnc1CN(Cc1cccs1)Cc1cc2cc(C)cc(C)c2[nH]c1=O | 10.9 | -0.5 | -26.2 | 0.2 | -3.3 | ·
N#C/C(=N\Nc1ccc(Cl)cc1)C(N)=S | 2.1 | -0.6 | -6.6 | 70.0* | -3.2 | 91.9*
COc1ccc(-c2[nH]c(-c3ccc4c(c3)OCO4)nc2-c2ccccc2)cc1 | -1.6 | 0.1 | 23.0 | 95.1* | -3.3 | 70.3*
